# Experimental data gathered from unrelated publications.
# Compare with care: the assays were run in different laboratories.
# Target: Serine/threonine-protein kinase DCLK1 (DCLK1, Homo sapiens, UniProt O15075)
# One construct used (O15075 1-740): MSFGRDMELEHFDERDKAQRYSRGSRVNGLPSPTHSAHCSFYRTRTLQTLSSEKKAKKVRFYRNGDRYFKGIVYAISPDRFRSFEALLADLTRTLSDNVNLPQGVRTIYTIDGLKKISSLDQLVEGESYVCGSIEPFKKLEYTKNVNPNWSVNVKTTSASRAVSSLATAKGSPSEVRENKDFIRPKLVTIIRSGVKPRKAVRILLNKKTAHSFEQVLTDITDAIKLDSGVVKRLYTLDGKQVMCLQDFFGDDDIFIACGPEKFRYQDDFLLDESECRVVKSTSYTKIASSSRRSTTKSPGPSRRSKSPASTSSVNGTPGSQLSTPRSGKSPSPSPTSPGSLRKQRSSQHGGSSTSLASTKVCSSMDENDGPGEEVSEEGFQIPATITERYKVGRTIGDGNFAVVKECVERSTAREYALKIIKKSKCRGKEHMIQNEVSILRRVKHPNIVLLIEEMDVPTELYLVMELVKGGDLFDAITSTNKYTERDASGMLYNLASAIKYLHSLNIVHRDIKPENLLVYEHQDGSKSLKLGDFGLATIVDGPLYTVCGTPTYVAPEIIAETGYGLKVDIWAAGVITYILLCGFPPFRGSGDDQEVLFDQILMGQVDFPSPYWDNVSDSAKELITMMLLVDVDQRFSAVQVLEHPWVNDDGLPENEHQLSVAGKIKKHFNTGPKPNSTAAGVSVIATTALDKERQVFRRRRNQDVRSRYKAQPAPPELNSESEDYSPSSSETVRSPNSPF
Structure (SMILES),test,setting,endpoint,value
CC(=O)N1CCC(c2ccc(C(=O)NC(=N)N)cc2C(F)(F)F)CC1,"cell-free assay, competition with immobilised ligand",1 µM,remaining binding,100%
Cn1c2c(Cl)c(Cl)ccc2c2cc(N)[nH]c(=O)c21,"thermal stability, DSF",10 µM,ΔTm,0.1 °C
O=C(CSc1nc2nccnc2c(=O)n1CCc1ccccc1)Nc1nccs1,"enzyme activity, inhibitor",10 µM,inhibition,14%
Cc1ccc(C(=O)Nc2ccc(CN3CCN(C)CC3)c(C(F)(F)F)c2)cc1C#Cc1cnc2cccnn12,"enzyme activity, inhibitor",23.5 nM,remaining activity,93%
Cc1sc(C(=O)NC2COC2)cc1-n1cc(NC(=O)Nc2c(F)cccc2Cl)cn1,"enzyme activity, inhibitor",10 µM,remaining activity,67.2%
Nc1cnc(N2CCc3cc(S(=O)(=O)Nc4c(F)cc(Cl)cc4F)cc(N4CCCC4=O)c32)nc1,"cell-free assay, competition with immobilised ligand",1 µM,remaining binding,100%
Cn1c2c(c3ccc(Cl)c(Cl)c31)C(C#N)C1(CCOCC1)NC2=O (centres unmarked),"thermal stability, DSF",10 µM,ΔTm,0 °C
O=C(Nc1cnn(-c2csc(C(=O)NC3COC3)c2)c1)Nc1ccccc1Cl,"enzyme activity, inhibitor",5 µM,remaining activity,99.2%
Cc1c(NC(=O)c2cc(C(N)=O)nc3cc(F)ccc23)c(C(F)(F)F)nn1Cc1ccc(C(C)(C)C)cc1,"cell-free assay, competition with immobilised ligand",1 µM,remaining binding,91%
Nc1ncnc2occ(-c3ccc(NC(=O)Nc4cc(C(F)(F)F)ccc4F)cc3)c12,"cell-free assay, inhibitor",20 µM,remaining signal,80%
Cn1c2c(Cl)c(Cl)ccc2c2cc[nH]c(=O)c21,"thermal stability, DSF",10 µM,ΔTm,-0.1 °C
CS(=O)(=O)Nc1cccc(-c2csc(NC(=O)CSc3nc4nccnc4c(=O)n3CCc3ccccc3)n2)c1,"enzyme activity, inhibitor",10 µM,inhibition,1%
Cn1c2c(c3ccc(Cl)c(Cl)c31)C(C#N)C1(CCN(C(=O)OC(C)(C)C)CC1)NC2=O (racemic),"thermal stability, DSF",10 µM,ΔTm,0 °C
CC(C)(O)[C@H]1CC[C@H](Nc2ccc3ncc(-c4cccc(C(F)(F)F)c4)n3n2)CC1,"enzyme activity, inhibitor",1 µM,remaining activity,93.4%
